Screening data from PubChem BioAssay.
The list is not random: actives were taken first. Their share in the collection is about 2.2%.
DENV2 CPE rescue – inhibitors of DENV2 cytopathic effect; actives 1.7% (n = 350,000); AID 651640; DENV2-infected cells, cytopathic effect rescue, plate reader; CPE inhibition, % at 9.99 µM; in the data active = CPE inhibition above about 20%, passing the limit was not always enough; inconclusive = no clear call, values can overlap the other calls; tested in BHK-21 cells;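 note: 0% = median of neutral control wells and 100% = median of positive control wells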
Statin myotox sup – suppression of simvastatin myotoxicity. AID 602340. rescue of ATP level, % at 7.49 µM. actives 0.78% (n = 330,000). C2C12 myotubes + simvastatin, ATP luminescence, 48 h; scaled: DMSO 0, geranylgeraniol control 100;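 active = mean ATP rescue above about 67%, or every replicate alone reaching that limit, limit read from the data, passing the limit was not always enough; inconclusive = no clear call, values can overlap the other calls; inactive = mean under the limit and some replicate under it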;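 note: myotubes were challenged with 10 µM simvastatin during compound exposure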
E-selectin induc – E-selectin induction on HUVECs | activation, % at 7.58 µM | P16581 | HUVEC E-selectin immunofluorescence imaging; normalized: neutral wells 0, TNF-alpha wells 100 | actives 0.37% (n = 260,000);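 active = mean E-selectin-positive cell signal at least 10% of the positive control, reached in at least 60% of replicates, without over 20% cell loss; inconclusive = no rule given, readout overlaps actives, possibly toxicity-flagged; inactive = the rest, including those meeting only one limit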
Target sequence (P16581 whole entry, looked up): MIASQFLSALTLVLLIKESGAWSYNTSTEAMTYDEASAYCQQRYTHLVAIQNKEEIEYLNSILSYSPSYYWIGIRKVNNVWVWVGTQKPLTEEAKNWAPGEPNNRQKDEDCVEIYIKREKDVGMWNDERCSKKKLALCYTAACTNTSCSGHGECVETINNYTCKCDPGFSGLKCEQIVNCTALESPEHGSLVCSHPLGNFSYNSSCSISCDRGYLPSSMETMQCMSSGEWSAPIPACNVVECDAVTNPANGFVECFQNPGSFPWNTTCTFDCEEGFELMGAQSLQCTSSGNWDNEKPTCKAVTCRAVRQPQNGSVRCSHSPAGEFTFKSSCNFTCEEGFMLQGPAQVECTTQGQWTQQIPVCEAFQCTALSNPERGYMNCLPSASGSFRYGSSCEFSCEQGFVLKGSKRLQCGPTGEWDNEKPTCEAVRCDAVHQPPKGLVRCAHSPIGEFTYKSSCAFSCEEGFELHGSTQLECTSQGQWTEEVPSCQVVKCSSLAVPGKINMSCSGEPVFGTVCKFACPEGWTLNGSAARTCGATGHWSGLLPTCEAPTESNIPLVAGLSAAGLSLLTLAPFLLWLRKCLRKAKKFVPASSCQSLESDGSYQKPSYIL
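Read-out: % PE-positive cells | Test system: HUVEC | Doses: One compound dose added by pin transfer | Buffer or medium: EGM-2 over gelatin coat | Signal: Immunofluorescence imaging | Benchmarks: TNF-alpha, DMSO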
* hit, by the source's call; ? = inconclusive; . = no result shown; ! = not active in a repeat.

SMILES	DENV2 CPE rescue	Statin myotox sup	E-selectin induc
C[C@H]1CCCCO[C@H](CN(C)C(=O)Nc2ccc(C(F)(F)F)cc2)[C@@H](C)CN([C@@H](C)CO)C(=O)c2cc(NC(=O)Nc3cccc4ccccc34)ccc2O1	1.4	-16.3	0.1
CN(C)CCN1C(=O)NC(C)(c2ccc([N+](=O)[O-])cc2)C1=O (configuration not stated)	-2.6	6.2	.
C[C@@H]1CCCCO[C@@H](CN(C)C(=O)Nc2ccc(C(F)(F)F)cc2)[C@H](C)CN([C@@H](C)CO)C(=O)c2cc(NS(=O)(=O)c3ccccc3)ccc2O1	54.2*	.	0.1
O=C(C[C@@H]1CC[C@H](NS(=O)(=O)c2ccc(F)cc2)[C@@H](CO)O1)NCc1ccncn1	4.5	1.2	-2.1
COC(=O)[C@@H]1[C@@H](CO)[C@@H]2Cn3c(ccc(-c4ccccc4)c3=O)[C@@H]2N1CC1CCCCC1	33.3*	16.8	-0.9
COc1ccc2c3c([nH]c2c1)[C@@H](CO)N(Cc1ccccc1Cl)CC31CN(C(=O)C2CC2)C1	23.2*	.	1.6
O=C(Nc1ccc(C(O)c2ccccc2)cc1)[C@@H]1O[C@H](CO)[C@H](O)[C@H](O)[C@H]1O (some centres not stated)	7.5	1.3	-0.1
O=C(CN1CCOCC1)Nc1ccc(Cl)cc1	-5.3	3.1	.
O=C(NC(Nc1nc2ccccc2s1)(C(F)(F)F)C(F)(F)F)c1ccccc1	.	0.4	.
COc1ccc(CN(C)C[C@H]2Oc3ccc(NC(=O)CCN4CCOCC4)cc3C(=O)N([C@H](C)CO)C[C@@H]2C)cc1	-2.9	10.5	-0.9
Cc1noc(C)c1NC(=O)N(C)C[C@H]1Oc2c(NC(=O)C3CC3)cccc2C(=O)N([C@@H](C)CO)C[C@@H]1C	-0.8	0.3	-0.6
COc1ccc(-c2ccccc2[C@H]2[C@@H](C#N)N(C(=O)C3CC3)[C@H]2CO)cc1	-5.5	.	0.2
COc1ccc(CN(C)C[C@H]2OCCCC[C@@H](C)Oc3ccc(NC(=O)C4CCCCC4)cc3C(=O)N([C@@H](C)CO)C[C@H]2C)cc1	6.0	.	0.1
Nc1c(-c2ccccc2)nc2ncccn12	27.7*	.	-0.3
N#Cc1cccc(-c2ccc(C3[C@@H]4CN(C(=O)c5cccnc5)C[C@H]3N4)cc2)c1 (some centres not stated)	83.6*!	.	?
Cc1cnc(C(=O)Nc2nnc(C)s2)cn1	.	.	9.9
CC(C)NC(=O)N(C)C[C@H]1OCCCC[C@H](C)Oc2ccc(NC(=O)c3ccccc3)cc2C(=O)N([C@@H](C)CO)C[C@@H]1C	.	.	1.4
CC(C)C#Cc1ccc2c(c1)O[C@@H](CN(C)S(C)(=O)=O)[C@@H](C)CN([C@@H](C)CO)S2(=O)=O	-0.5	-0.3	0.2
CCn1c(SCC(=O)N2CCCCCC2)nc2c([nH]c3ccccc32)c1=O	63.3*	-21.1	0.3
CCOC(=O)C(=O)Nc1cccc(C(=O)OCC)c1	-1.0	.	.
O=[N+]([O-])c1ccc(O)c(/C=N/n2cnc3ccccc32)c1	70.4*	-14.6	.
OC(CN1CCN(c2cccc(Cl)c2)CC1)c1ccc(F)cc1 (configuration not stated)	48.9*	2.6	0.1
COc1ccccc1-c1ccccc1[C@@H]1[C@@H](C#N)N(C(=O)C2CCC2)[C@@H]1CO	43.8*	.	-0.1
C[C@H]1CN([C@@H](C)CO)C(=O)c2cccc(NC(=O)C3CCCCC3)c2O[C@@H]1CN(C)C(=O)NC1CCCCC1	-3.6	-0.1	0.0
O=C(C[C@H]1C[C@@H]2c3cc(NC(=O)NC4CCCC4)ccc3O[C@@H]2[C@@H](CO)O1)NCc1ccc2c(c1)OCO2	0.8	14.0	0.4
SMILES	DENV2 CPE rescue	Statin myotox sup	E-selectin induc
O=C(C[C@H]1C[C@@H]2c3cc(NC(=O)C4CCC4)ccc3O[C@@H]2[C@H](CO)O1)NCc1ccc(-c2ccccc2)cc1	-0.3	-77.0	0.8
O=C(C1=C(O)C(=O)N(CCCN2CCOCC2)C1c1ccccn1)c1cc2ccccc2o1 (configuration not stated)	.	72.8*	.
CC(C)(NC(=O)c1ccccc1)c1nc2ccccc2s1	109.1*	-7.5	0.1
O=S(=O)(Cc1ccccc1)NCC[C@H]1CC[C@@H](NS(=O)(=O)c2ccc(F)cc2)[C@@H](CO)O1	-1.0	-4.1	-0.1
Cc1cc(C)n(C(=O)c2ccc(C)c(S(=O)(=O)N3CCCC3)c2)n1	.	94.7*	.
Cc1ccc(Nc2nc(-c3sc(N)nc3C)cs2)cc1	46.6*	-21.5	7.4
CCC(=O)N1CC2(C1)[C@@H](c1ccccc1)[C@@H](CO)N2S(=O)(=O)Cc1ccccc1	-11.0	.	0.1
CC(C)NC(=O)N(C)C[C@H]1Oc2ccc(NC(=O)NC3CCCCC3)cc2C(=O)N([C@@H](C)CO)C[C@@H]1C	16.6	7.8	0.6
O=c1[nH]c(CN2CCCCC2)nc2c1C1(CCCCC1)Cc1ccccc1-2	.	90.8*	.
O=C(N[C@@H]1CC[C@H](CCn2cc(-c3ccccc3)nn2)O[C@@H]1CO)c1ccccc1F	-8.5	-7.2	-0.1
COc1ccc2c3c(n(C)c2c1)[C@H](CO)N(Cc1ccccc1Cl)CC31CCN(C(=O)CC2CC2)CC1	30.8*	.	-0.3
O=C(Nc1ccc(N2CCCCC2)c(Cl)c1)c1cccnc1	.	-25.1	.
COc1ccc(NC(=O)N(C)C[C@H]2OCCCC[C@@H](C)Oc3ccc(NC(=O)c4ccncc4)cc3C(=O)N([C@H](C)CO)C[C@H]2C)cc1	13.8	.	0.1
C[C@@H](NC(=O)C[C@H]1C[C@H]2c3cc(NC(=O)c4ccc5c(c4)OCO5)ccc3O[C@H]2[C@@H](CO)O1)c1ccccc1	3.5	1.0	0.3
C[C@H]1CN([C@@H](C)CO)C(=O)c2cccc(NC(=O)C3CCOCC3)c2O[C@@H]1CN(C)Cc1ccc(Oc2ccccc2)cc1	-0.8	-20.8	-18.8
C/C=C/c1ccc2c(c1)O[C@H](CN(C)Cc1ccc(F)cc1)[C@@H](C)CN([C@@H](C)CO)S2(=O)=O	-2.4	-35.8	0.2
O=C(C1CC1)N1C[C@@H]2[C@H](c3ccccc31)[C@@H](CO)N2C(=O)c1ccccc1	-0.2	2.9	0.8
CC(=O)C1=C(C)NC(SCc2cccc([N+](=O)[O-])c2)=C(C#N)C1c1ccco1 (configuration not stated)	.	143.4*	.
O=C(Cc1ccccc1)N1C[C@@H]2[C@H](c3ccccc31)[C@H](CO)N2C(=O)C1CCCC1	.	-2.6	-0.2
